{
  "source": "paper PMC4539048",
  "about": "(Science translational medicine, 2015)",
  "key": {"[1]": {"target": "P. falciparum DHODH (PfDHODH) (Plasmodium falciparum, UniProt Q08210)", "sequence (Q08210 24-569)": "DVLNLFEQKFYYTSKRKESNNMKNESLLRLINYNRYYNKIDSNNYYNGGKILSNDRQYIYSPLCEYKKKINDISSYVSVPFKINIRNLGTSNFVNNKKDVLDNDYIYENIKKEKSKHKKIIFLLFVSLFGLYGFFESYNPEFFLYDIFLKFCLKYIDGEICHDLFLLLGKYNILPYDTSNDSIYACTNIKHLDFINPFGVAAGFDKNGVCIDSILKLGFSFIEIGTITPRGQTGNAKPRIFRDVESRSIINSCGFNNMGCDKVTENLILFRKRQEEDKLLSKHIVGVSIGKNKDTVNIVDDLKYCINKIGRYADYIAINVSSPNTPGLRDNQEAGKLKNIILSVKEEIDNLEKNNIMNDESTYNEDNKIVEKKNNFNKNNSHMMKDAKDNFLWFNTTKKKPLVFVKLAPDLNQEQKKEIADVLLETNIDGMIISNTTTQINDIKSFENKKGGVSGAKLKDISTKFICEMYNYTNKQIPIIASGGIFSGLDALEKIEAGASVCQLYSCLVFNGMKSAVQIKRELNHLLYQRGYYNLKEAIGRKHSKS", "type": "biochemical", "settings": "for IC50, P. falciparum DHODH: mean of 3 technical replicates, 95% confidence interval in parentheses"}, "human DHODH": {"target": "human DHODH (Homo sapiens, UniProt Q02127)", "sequence (Q02127 whole entry)": "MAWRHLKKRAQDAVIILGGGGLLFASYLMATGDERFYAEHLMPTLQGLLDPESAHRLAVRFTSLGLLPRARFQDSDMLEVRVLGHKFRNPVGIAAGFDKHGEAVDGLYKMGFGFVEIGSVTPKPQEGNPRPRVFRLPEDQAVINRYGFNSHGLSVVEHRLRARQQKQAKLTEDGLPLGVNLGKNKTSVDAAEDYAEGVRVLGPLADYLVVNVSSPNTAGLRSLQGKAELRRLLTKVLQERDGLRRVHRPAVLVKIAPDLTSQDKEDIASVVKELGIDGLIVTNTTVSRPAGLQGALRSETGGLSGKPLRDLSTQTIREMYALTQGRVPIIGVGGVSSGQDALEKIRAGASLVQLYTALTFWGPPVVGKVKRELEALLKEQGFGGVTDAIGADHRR", "test": "DHODH inhibition, DCIP spectrophotometric assay", "type": "biochemical", "settings": "mean of 3 technical replicates, 95% confidence interval in parentheses"}, "mouse DHODH": {"target": "mouse DHODH (Mus musculus, UniProt O35435)", "sequence (O35435 whole entry)": "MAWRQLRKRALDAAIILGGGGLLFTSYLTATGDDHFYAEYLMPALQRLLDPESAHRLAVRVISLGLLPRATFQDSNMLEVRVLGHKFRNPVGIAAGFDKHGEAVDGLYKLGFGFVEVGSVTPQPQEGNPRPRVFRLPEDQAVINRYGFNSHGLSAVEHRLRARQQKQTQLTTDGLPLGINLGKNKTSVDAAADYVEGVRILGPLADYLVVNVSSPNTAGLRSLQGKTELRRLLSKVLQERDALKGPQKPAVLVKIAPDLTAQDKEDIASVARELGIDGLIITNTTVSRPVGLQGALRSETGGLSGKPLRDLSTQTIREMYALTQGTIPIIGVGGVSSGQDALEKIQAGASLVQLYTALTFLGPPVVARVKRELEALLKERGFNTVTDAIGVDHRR", "test": "DHODH inhibition, DCIP spectrophotometric assay", "type": "biochemical", "settings": "mean of 3 technical replicates, 95% confidence interval in parentheses"}, "rat DHODH": {"target": "rat DHODH (Rattus norvegicus, UniProt Q63707)", "sequence (Q63707 whole entry)": "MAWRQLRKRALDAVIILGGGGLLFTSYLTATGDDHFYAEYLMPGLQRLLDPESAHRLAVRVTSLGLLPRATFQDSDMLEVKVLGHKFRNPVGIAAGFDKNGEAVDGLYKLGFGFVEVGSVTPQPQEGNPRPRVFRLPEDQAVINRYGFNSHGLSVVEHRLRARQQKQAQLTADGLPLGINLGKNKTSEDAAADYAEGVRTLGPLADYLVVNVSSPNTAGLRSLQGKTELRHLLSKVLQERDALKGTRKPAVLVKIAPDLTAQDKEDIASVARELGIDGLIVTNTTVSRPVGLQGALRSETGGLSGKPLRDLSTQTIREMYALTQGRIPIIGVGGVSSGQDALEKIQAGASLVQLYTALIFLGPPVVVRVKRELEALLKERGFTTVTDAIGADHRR", "test": "DHODH inhibition, DCIP spectrophotometric assay", "type": "biochemical", "settings": "mean of 3 technical replicates, 95% confidence interval in parentheses"}, "dog DHODH": {"target": "dog DHODH (Canis lupus familiaris, UniProt A0A8I3MWX2)", "sequence (A0A8I3MWX2 1-406)": "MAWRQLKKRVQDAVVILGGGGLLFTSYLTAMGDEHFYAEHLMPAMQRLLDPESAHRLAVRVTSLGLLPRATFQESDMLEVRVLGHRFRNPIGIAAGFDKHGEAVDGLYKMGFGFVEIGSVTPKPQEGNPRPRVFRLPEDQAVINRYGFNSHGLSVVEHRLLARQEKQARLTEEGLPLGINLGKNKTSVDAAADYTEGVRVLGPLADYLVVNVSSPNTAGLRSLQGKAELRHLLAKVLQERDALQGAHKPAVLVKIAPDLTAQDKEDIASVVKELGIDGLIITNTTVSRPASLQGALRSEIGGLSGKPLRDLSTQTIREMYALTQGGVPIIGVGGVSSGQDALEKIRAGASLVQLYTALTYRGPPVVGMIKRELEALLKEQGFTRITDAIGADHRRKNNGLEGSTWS", "test": "DHODH inhibition, DCIP spectrophotometric assay", "type": "biochemical", "settings": "mean of 3 technical replicates, 95% confidence interval in parentheses"}, "P. falciparum 3D7 [2]": {"system": "P. falciparum 3D7", "test": "In vitro P. falciparum 3D7 growth inhibition", "type": "cell-based", "settings": "for P. falciparum 3D7 growth inhibition EC50: 0.5% Albumax-II medium, 95% confidence intervals in parenthesis", "how_it_was_run": "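SYBR-green growth assay on P. falciparum 3D7 and drug-resistant lines, including chloroquine- and pyrimethamine-resistant parasites, cultured in RPMI-1640 with 0.5% Albumax-II. At least triplicate data per concentration. EC50 from the log(inhibitor) vs response variable-slope (four-parameter) fit by nonlinear least squares, reported with 95% confidence intervals of the fit.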"}, "P. vivax DHODH (PvDHODH)": {"target": "P. vivax DHODH (PvDHODH) (Plasmodium vivax, UniProt A5K1N1)", "test": "DHODH inhibition, DCIP spectrophotometric assay", "type": "biochemical", "settings": "mean of 3 technical replicates, 95% confidence interval in parentheses"}, "rabbit DHODH": {"target": "rabbit DHODH (Oryctolagus cuniculus, UniProt G1SWF3)", "sequence (G1SWF3 1-395)": "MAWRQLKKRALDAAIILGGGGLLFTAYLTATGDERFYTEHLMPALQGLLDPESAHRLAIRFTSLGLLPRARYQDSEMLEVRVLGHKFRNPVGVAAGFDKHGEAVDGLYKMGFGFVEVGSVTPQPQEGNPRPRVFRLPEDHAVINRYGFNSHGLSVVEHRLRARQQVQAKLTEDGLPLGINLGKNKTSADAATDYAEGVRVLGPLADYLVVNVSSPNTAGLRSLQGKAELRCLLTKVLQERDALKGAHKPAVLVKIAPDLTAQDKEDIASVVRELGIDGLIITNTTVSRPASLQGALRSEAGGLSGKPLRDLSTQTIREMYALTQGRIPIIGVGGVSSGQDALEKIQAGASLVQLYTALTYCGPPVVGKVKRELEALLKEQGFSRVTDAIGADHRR", "test": "DHODH inhibition, DCIP spectrophotometric assay", "type": "biochemical", "settings": "mean of 3 technical replicates"}, "[3]": {"test": "Metabolite identification and profiling in pooled plasma", "type": "in vivo", "settings": "all species, mass spectrometry peak area ratios, single dose of DSM265", "how_it_was_run": "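Pooled plasma from single-dose PK studies in mice, rabbits, monkeys and dogs was profiled by mass spectrometry. Metabolites were identified, and the main oxidative metabolite's structure was confirmed by synthesis. Each metabolite's exposure was estimated as a share of parent AUC from peak area ratios.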"}, "[4]": {"system": "Salmonella typhimurium-E. coli", "test": "5-strain bacterial reverse mutation assay"}, "P. falciparum 3D7 [5]": {"system": "P. falciparum 3D7", "test": "Blood-stage phenotype and development by microscopy", "type": "cell-based", "settings": "10xEC50, 48 h", "how_it_was_run": "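Giemsa-stained smears were scored by microscopy, at least 200 cells per condition, for stage arrest and morphology. Standard antimalarials served as controls.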"}, "[6]": {"system": "P. falciparum Dd2 and resistant clones", "test": "microbe, parasite or virus in culture", "type": "cell-based", "settings": "isolates derived from Dd2 and K1"}, "P. falciparum Dd2 [7]": {"system": "P. falciparum Dd2", "type": "cell-based"}, "P. falciparum HB3": {"system": "P. falciparum HB3", "test": "In vitro selection of resistant parasites, HB3", "type": "cell-based", "settings": "HB3 strain"}, "P. falciparum Dd2 [8]": {"system": "P. falciparum Dd2", "settings": "Dd2, same 3xEC50 protocol; cited from earlier work"}, "[9]": {"system": "G6PD-deficient human red blood cells", "type": "in vivo, NOD-SCID mice", "settings": "blood type A- G6PD-deficient human red blood cells"}, "[10]": {"system": "P. falciparum NF54 liver-stage parasites", "settings": "historical data using the same donor; cited from earlier work"}},
  "data": [
    {"smiles": "Cc1cc(Nc2ccc(S(F)(F)(F)(F)F)c(F)c2)n2nc(C(C)(F)F)nc2n1", "note": "[DSM430, 2-(1,1-difluoroethyl)-N-(3-fluoro-4-(pentafluoro-l^6-sulfanyl)phenyl)-5-methyl-[1,2,4]triazolo[1,5-a]pyrimidin-7-amine]", "values": [
      {"measurement": "IC50, P. falciparum DHODH", "setting": "[1]", "value": "0.010 (0.0079 – 0.014) μg/mL"},
      {"measurement": "IC50, Human DHODH", "setting": "human DHODH", "value": "3.7 (2.6 – 4.8) μg/mL"},
      {"measurement": "IC50, Mouse DHODH", "setting": "mouse DHODH", "value": "0.10 (0.082 – 0.12) μg/mL"},
      {"measurement": "IC50, Rat DHODH", "setting": "rat DHODH", "value": "0.082 (0.069 – 0.099) μg/mL"},
      {"measurement": "IC50, Dog DHODH", "setting": "dog DHODH", "value": "0.56 (0.48 – 0.65) μg/mL"},
      {"measurement": "P. falciparum 3D7 growth inhibition EC50", "setting": "P. falciparum 3D7 [2]", "value": "0.0002 (0.00011 – 0.00056) μg/mL"}
    ]},
    {"smiles": "CC(F)(F)c1nc2nc(CO)cc(Nc3ccc(S(F)(F)(F)(F)F)cc3)n2n1", "note": "[DSM450, (2-(1,1-difluoroethyl)-7-((4-(pentafluoro-l^6-sulfanyl)phenyl)amino)-[1,2,4]triazolo[1,5-a]pyrimidin-5-yl)methanol]", "values": [
      {"measurement": "fold less potent than DSM265 as a PfDHODH inhibitor", "setting": "[1]", "value": 3, "unit": "fold"},
      {"measurement": "IC50, P. falciparum DHODH", "setting": "[1]", "value": "0.032 (0.026 – 0.040) μg/mL"},
      {"measurement": "IC50, P. vivax DHODH", "setting": "P. vivax DHODH (PvDHODH)", "value": "0.11 (0.081 – 0.15) μg/mL"},
      {"measurement": "IC50, Human DHODH", "setting": "human DHODH", "value": ">43", "unit": "µg/mL"},
      {"measurement": "IC50, Mouse DHODH", "setting": "mouse DHODH", "value": "4.5 (3.1 – 6.9) μg/mL"},
      {"measurement": "IC50, Rat DHODH", "setting": "rat DHODH", "value": "1.6 (1.2 – 2.0) μg/mL"},
      {"measurement": "IC50, Dog DHODH", "setting": "dog DHODH", "value": "25 (21 – 29) μg/mL"},
      {"measurement": "IC50, Rabbit DHODH", "setting": "rabbit DHODH", "value": ">43", "unit": "µg/mL"},
      {"measurement": "fold less active than DSM265 against P. falciparum 3D7 parasites", "setting": "P. falciparum 3D7 [2]", "value": 43, "unit": "fold"},
      {"measurement": "P. falciparum 3D7 growth inhibition EC50", "setting": "P. falciparum 3D7 [2]", "value": "0.079 (0.042 – 0.15) μg/mL"},
      {"measurement": "plasma metabolite exposure as share of the parent AUC", "setting": "[3]", "value": "4–27%"}
    ]},
    {"smiles": "Nc1ccc(S(F)(F)(F)(F)F)cc1", "note": "[SF5-aniline]", "values": [
      {"measurement": "mutagenic activity (Ames test)", "setting": "[4]", "value": "non-mutagenic"}
    ]},
    {"smiles": "C[C@@H]1CC[C@H]2[C@@H](C)C(=O)O[C@@H]3O[C@@]4(C)CC[C@@H]1[C@]32OO4", "note": "[artemisinin]", "values": [
      {"measurement": "blood-stage phenotype after treatment", "setting": "P. falciparum 3D7 [5]", "value": "pyknotic"},
      {"measurement": "sensitivity of DSM265-resistant isolates to the drug", "setting": "[6]", "value": "fully sensitive"}
    ]},
    {"smiles": "O=C1C(O)=C([C@H]2CC[C@H](c3ccc(Cl)cc3)CC2)C(=O)c2ccccc21", "note": "[atovaquone]", "values": [
      {"measurement": "drug concentration required to suppress emergence of resistant parasites", "setting": "P. falciparum Dd2 [7]; Dd2, inoculum 2×10^7 parasites", "value": 33, "unit": "xEC50"},
      {"measurement": "EC50 increase of resistant Dd2 parasites over wild-type", "setting": "P. falciparum Dd2 [7]; parasites selected with the same drug", "value": 10, "unit": "fold"},
      {"measurement": "outcome of resistance selection", "setting": "P. falciparum HB3", "value": "resistant HB3 parasites could be obtained"},
      {"measurement": "sensitivity of DSM265-resistant isolates to the drug", "setting": "[6]", "value": "fully sensitive"}
    ]},
    {"smiles": "CCN(CC)CCCC(C)Nc1ccnc2cc(Cl)ccc12", "note": "(centres unmarked) [chloroquine]", "values": [
      {"measurement": "minimum inoculum for resistance (MIR)", "setting": "P. falciparum Dd2 [8]", "value": "10^8"}
    ]},
    {"smiles": "COc1cc(NC(C)CCCN)c2ncccc2c1", "note": "(centres unmarked) [primaquine]", "values": [
      {"measurement": "hemolytic toxicity", "setting": "[9]", "value": "substantial loss in human RBCs"},
      {"measurement": "EC50 on hepatocyte infection rate (EEF count)", "setting": "[10]", "value": "0.20 (0.059 – 0.71) μg/mL"},
      {"measurement": "Liver-stage schizont EC50 (EEF diameter/size)", "setting": "[10]", "value": 0.15, "unit": "µg/mL"}
    ]},
    {"smiles": "CCc1nc(N)nc(N)c1-c1ccc(Cl)cc1", "note": "[pyrimethamine]", "values": [
      {"measurement": "blood-stage phenotype after treatment", "setting": "P. falciparum 3D7 [5]", "value": "arrested as mature trophozoites"}
    ]}
  ]
}
